Active and inactive are the calls of the source. The calls are words filed in the database; no cut-off is given here.
How the values were obtained:
[1] = biological target: T1, Nuclear receptor subfamily 4immunitygroup A member 1 (Homo sapiens, UniProt P22736); assay: Binding affinity to Nur77 receptor expressed in human BGC823 cells; type: cell-based, BGC-823
[2] = biological target: T1, Nuclear receptor subfamily 4immunitygroup A member 1; assay: Binding affinity to nuclear orphan receptor Nur77-ligand binding domain at 5 Um by fluorescence quenching analysis
[3] = biological target: T1, Nuclear receptor subfamily 4immunitygroup A member 1; assay: Binding affinity to nuclear orphan receptor Nur77 assessed as conformational change in receptor by CD spectroscopic
[4] = biological target: T1, Nuclear receptor subfamily 4immunitygroup A member 1; assay: Agonist activity at nuclear orphan receptor Nur77 expressed in human BGC823 cells co-transfected with fused GAL4-LBD assessed as transactivation after 12 hrs by luciferase reporter gene assay; type: functional, cell-based, BGC-823
[5] = biological target: T1, Nuclear receptor subfamily 4immunitygroup A member 1; assay: Agonist activity at nuclear orphan receptor Nur77 expressed in human BGC823 cells co-transfected with fused GAL4-DBD assessed as transactivation after 12 hrs by luciferase reporter gene assay; type: functional, cell-based; conditions: BGC-823
[6] = biological target: T1, Nuclear receptor subfamily 4immunitygroup A member 1; assay: Agonist activity at nuclear orphan receptor Nur77 expressed in human BGC823 cells co-transfected with fused GAL4-Y453A assessed as transactivation after 12 hrs by luciferase reporter gene assay; type: functional, cell-based; conditions: BGC-823
[7] = biological target: Nuclear receptor subfamily 4 group A member 3 (Homo sapiens) (UniProt Q92570); assay: Agonist activity at nuclear orphan receptor NOR1 expressed in human BGC823 cells co-transfected with fused GAL4-NOR1(LBD) assessed as transactivation after 12 hrs by transactivation assay; type: functional, cell-based; conditions: BGC-823
Chain of Nuclear receptor subfamily 4 group A member 3 (Homo sapiens) (Q92570 whole entry, the tested form may be a part): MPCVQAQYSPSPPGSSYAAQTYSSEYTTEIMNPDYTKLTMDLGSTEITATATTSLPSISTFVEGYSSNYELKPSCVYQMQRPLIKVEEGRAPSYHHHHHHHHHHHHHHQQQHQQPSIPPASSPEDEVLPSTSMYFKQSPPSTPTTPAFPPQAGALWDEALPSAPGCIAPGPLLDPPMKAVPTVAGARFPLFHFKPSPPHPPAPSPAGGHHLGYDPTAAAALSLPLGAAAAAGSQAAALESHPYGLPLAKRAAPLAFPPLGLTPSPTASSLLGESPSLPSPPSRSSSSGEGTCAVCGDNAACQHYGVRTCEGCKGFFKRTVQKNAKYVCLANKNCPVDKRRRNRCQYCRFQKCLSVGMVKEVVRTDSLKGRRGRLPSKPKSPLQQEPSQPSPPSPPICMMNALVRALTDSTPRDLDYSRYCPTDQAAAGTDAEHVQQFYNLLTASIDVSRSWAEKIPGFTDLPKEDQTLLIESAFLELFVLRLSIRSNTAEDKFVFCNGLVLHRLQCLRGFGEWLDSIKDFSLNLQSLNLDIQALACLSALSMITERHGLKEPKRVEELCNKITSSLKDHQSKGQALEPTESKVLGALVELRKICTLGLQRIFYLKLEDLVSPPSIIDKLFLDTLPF

Mus musculus [8] = assay: Increase in blood glucose level in Nr4a1 deficient mouse C57BL/6 at 50 mg/kg, ip within 30 mins; type: functional; conditions: route intraperitoneal
Method in brief: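 C57BL/6 mice (wild-type or Nr4a1-/-, six weeks old) fasted 16 h with water, then given 50 mg kg-1 intraperitoneally. DMSO (50 μl) or injection without vehicle served as controls. Tail-vein blood glucose was read by glucometer at 15, 30, 60, 90, 120, 180 and 300 min. Means ± s.e.m.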

[9] = biological target: Nuclear receptor subfamily 4 group A member 1 (Mus musculus) (UniProt P12813); assay: Agonist activity at Nur77 in wild-type mouse C57BL/6 assessed as phosphofructokinase mRNA at 50 mg/kg, ip within 30 to 300 mins by real-time PCR analysis; type: functional, organism-based; design: dose 50 mg/kg
Chain of Nuclear receptor subfamily 4 group A member 1 (Mus musculus) (P12813 whole entry): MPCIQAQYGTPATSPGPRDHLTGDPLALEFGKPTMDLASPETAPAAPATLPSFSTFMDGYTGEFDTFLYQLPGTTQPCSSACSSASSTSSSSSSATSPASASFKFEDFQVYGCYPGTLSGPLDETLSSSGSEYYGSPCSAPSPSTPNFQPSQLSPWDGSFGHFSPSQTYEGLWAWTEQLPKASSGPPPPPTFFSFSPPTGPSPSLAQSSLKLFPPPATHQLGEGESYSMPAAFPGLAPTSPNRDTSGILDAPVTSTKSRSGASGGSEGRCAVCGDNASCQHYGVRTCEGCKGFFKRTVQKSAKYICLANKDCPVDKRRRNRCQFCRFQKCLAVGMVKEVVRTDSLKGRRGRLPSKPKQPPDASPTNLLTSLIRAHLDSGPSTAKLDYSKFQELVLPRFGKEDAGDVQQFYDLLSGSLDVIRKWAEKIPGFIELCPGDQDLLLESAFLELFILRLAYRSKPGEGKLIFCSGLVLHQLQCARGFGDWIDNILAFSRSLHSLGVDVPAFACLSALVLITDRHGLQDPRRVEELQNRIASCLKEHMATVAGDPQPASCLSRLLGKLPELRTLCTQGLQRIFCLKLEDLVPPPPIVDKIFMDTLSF

[10] = biological target: Nuclear receptor subfamily 4 group A member 1 (Mus musculus) (UniProt P12813); assay: Agonist activity at Nur77 in wild-type mouse C57BL/6 assessed as pyruvate kinase mRNA at 50 mg/kg, ip within 30 mins by real-time PCR analysis; type: functional, organism-based; design: dose 50 mg/kg
[11] = biological target: Nuclear receptor subfamily 4 group A member 1 (Mus musculus) (UniProt P12813); assay: Agonist activity at Nur77 in wild-type mouse C57BL/6 assessed as phosphofructokinase mRNA at 50 mg/kg, ip after 300 mins by real-time PCR analysis; type: functional, organism-based; design: dose 50 mg/kg
[12] = biological target: Nuclear receptor subfamily 4 group A member 1 (Mus musculus) (UniProt P12813); assay: Agonist activity at Nur77 in Nr4a1 deficient mouse C57BL/6 assessed as glucose-6-phosphatase mRNA at 50 mg/kg, ip by real-time PCR analysis; type: functional, organism-based; design: dose 50 mg/kg
[13] = biological target: Nuclear receptor subfamily 4 group A member 1 (Mus musculus) (UniProt P12813); assay: Agonist activity at Nur77 in Nr4a1 deficient mouse C57BL/6 assessed as fructose-1,6-bisphosphatase mRNA at 50 mg/kg, ip by real-time PCR analysis; type: functional, organism-based; design: dose 50 mg/kg
Mus musculus [14] = species on record: Mus musculus; assay: Reduction in blood glucose level in insulin treated mouse C57BL/6 within 30 mins; type: functional
Method in brief: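 C57BL/6 mice fasted 5 h with water, then injected intraperitoneally with insulin (0.5 U kg-1), alone or with compound at 50 mg kg-1. Tail-vein blood glucose was read by glucometer at 15–300 min after treatment. Means ± s.e.m.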

[15] = biological target: Nuclear receptor subfamily 4 group A member 1 (Mus musculus) (UniProt P12813); assay: Agonist activity at Nur77 in insulin treated mouse C57BL/6 assessed as glucose-6-phosphatase mRNA after 60 mins by real-time PCR relative to control; type: functional
[16] = biological target: Nuclear receptor subfamily 4 group A member 1 (Mus musculus) (UniProt P12813); assay: Agonist activity at Nur77 in insulin treated mouse C57BL/6 assessed as fructose-1,6-bisphosphatase mRNA after 60 mins by real-time PCR relative to control; type: functional
BGC-823 [17] = assay: Induction of Nur77 mediated apoptosis in human BGC823 cells assessed as cytochrome C release from mitochondria at 5 uM after 24 hrs by Western blotting analysis; type: functional, cell-based
[18] = Antiproliferative activity against human H1299 cells assessed as number of viable cells after 72 hrs by MTT assay; type: functional, NCI-H1299
HepG2 = assay: Antiproliferative activity against human HepG2 cells assessed as number of viable cells after 72 hrs by MTT assay; type: functional, cell-based
BGC-823 [19] = assay: Antitumor activity against human BGC823 cells expressing Nur77-WT xenografted in athymic nude mouse BALB/c assessed as tumor weight 13 mg/kg, ip twice a week after 4 weeks; type: functional, organism-based; design: dose 13 mg/kg
Method in brief: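 BALB/c athymic nude mice (~16 g, 4 weeks old, 28 °C, sterile housing) inoculated subcutaneously with 0.05 ml BGC-823 cell suspension (wild-type, si-Nur77 or si-Ctrl sublines; 2.5×10^10 l-1), n = 6; after 1 week, Csn-B 13 mg kg-1 ip twice weekly or DMSO; tumors weighed at 4 weeks; means ± s.d., two-tailed t-test.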

[20] = biological target: T1, Nuclear receptor subfamily 4immunitygroup A member 1; assay: Agonist activity at nuclear orphan receptor Nur77 expressed in human BGC823 cells co-transfected with pLuc-3500 containing Nr4a1 promoter assessed as transcriptional activity; type: functional, cell-based; conditions: BGC-823
[21] = biological target: T1, Nuclear receptor subfamily 4immunitygroup A member 1; assay: Induction of Nur77-SRC1 interaction in human 293T cells by GST-pull-down assay; type: cell-based
Method in brief: (§1)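 293T cells transfected with Flag-SRC-1, -2 or -3 and treated at 10⁻⁶ M for 3 h. Lysates were incubated with GST-Nur77 or GST alone, and bound SRC was detected by pull-down against input levels.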

[22] = biological target: T1, Nuclear receptor subfamily 4immunitygroup A member 1; assay: Induction of Nur77-SRC3 interaction in HEK293T cells by GST-pull-down assay; type: cell-based; conditions: HEK-293T; method in brief: as §1
BGC-823 [23] = assay: Induction of SRC2 recruitment to NurRE in human BGC823 cells after 12 hrs by luciferase/beta-galactosidase reporter assay; type: functional, cell-based
Method in brief: (§2)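 BGC-823 cells cotransfected with or without SRC-1, SRC-2 or SRC-3, plus NurRE-luciferase reporter and β-galactosidase, then treated for 12 h at a range of concentrations. Fold induction is each luciferase activity relative to non-SRC transfection at the same concentration.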

BGC-823 [24] = assay: Induction of SRC3 recruitment to NurRE in human BGC823 cells after 12 hrs by luciferase/beta-galactosidase reporter assay; type: functional, cell-based; method in brief: as §2
[25] = biological target: T1, Nuclear receptor subfamily 4immunitygroup A member 1; assay: Induction of SRC2-enhanced Nur77 transactivational activity in human BGC823 cells after 12 hrs by luciferase/beta-galactosidase reporter assay; type: cell-based; conditions: BGC-823; method in brief: as §2
[26] = biological target: T1, Nuclear receptor subfamily 4immunitygroup A member 1; assay: Induction of SRC1-enhanced Nur77 transactivational activity in human BGC823 cells after 12 hrs by luciferase/beta-galactosidase reporter assay; type: cell-based; conditions: BGC-823; method in brief: as §2
[27] = biological target: Nuclear receptor subfamily 4 group A member 1 (Mus musculus) (UniProt P12813); assay: Agonist activity at Nur77 in Nr4A1 deficient mouse assessed as transcriptional activation of luciferase reporter gene relative to control; type: functional
[28] = biological target: T1, Nuclear receptor subfamily 4immunitygroup A member 1; assay: Agonist activity at Nur77 expressed in human BGC823 cells assessed as Nr4a1mRNA expression by real-time PCR; type: functional, cell-based; conditions: BGC-823
BGC-823 [29] = assay: Antitumor activity against human BGC823 cells expressing si-Nur77 xenografted in athymic nude mouse BALB/c assessed as apoptotic cells by TUNEL assay; type: functional
Method in brief: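 Tumors from the subcutaneous BGC-823 xenograft nude mice (wild-type, si-Nur77 or si-Ctrl cells; Csn-B 13 mg kg-1 ip twice weekly or DMSO for 4 weeks) were sectioned and apoptotic cells detected by TUNEL assay.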

T1 sequence (P22736 whole entry, the tested form may be a part): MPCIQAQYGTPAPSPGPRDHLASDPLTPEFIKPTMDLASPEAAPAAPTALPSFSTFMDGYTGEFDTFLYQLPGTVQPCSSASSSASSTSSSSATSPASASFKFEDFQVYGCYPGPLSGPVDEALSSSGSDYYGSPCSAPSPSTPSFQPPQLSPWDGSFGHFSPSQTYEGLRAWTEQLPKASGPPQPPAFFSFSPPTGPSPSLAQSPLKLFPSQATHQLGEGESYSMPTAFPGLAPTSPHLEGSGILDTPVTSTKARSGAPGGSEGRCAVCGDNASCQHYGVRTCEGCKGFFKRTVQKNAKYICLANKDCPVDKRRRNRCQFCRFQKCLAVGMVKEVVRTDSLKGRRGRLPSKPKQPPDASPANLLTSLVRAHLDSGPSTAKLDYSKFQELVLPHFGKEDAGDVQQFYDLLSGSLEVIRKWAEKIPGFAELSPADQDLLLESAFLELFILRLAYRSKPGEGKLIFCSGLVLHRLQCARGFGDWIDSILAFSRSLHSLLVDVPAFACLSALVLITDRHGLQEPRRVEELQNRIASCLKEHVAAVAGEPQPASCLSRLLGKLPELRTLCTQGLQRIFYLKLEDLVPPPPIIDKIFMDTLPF

## CCCCCCCC(=O)c1c(O)cc(O)cc1CC(=O)OCC [CYTOSPORONE B]
[1]
  Kd: 740 nM
[2]
  Activity: Active
[3]
  Activity: Active
[4]
  EC50: 0.115 nM
[5]
  Activity: inactive
[6]
  Activity: inactive
[7]
  Activity: inactive
Mus musculus [8]
  Activity: 5.8 mM
[9]
  Activity: inactive
[10]
  Activity: inactive
[11]
  Activity: inactive
[12]
  Activity: inactive
[13]
  Activity: inactive
Mus musculus [14]
  fold change (FC): 3
[15]
  fold change (FC): 6.23
[16]
  fold change (FC): 3.05
BGC-823 [17]
  Activity: Active
[18]
  inhibition (INH): >=40%
HepG2
  Activity: Active
BGC-823 [19]
  Activity: Active
[20]
  Activity: Active
[21]
  Activity: Active
[22]
  Activity: inactive
BGC-823 [23]
  Activity: Active
BGC-823 [24]
  Activity: inactive
[25]
  Activity: Dose-dependent effect
[26]
  Activity: Dose-dependent effect
[27]
  Activity: inactive
[28]
  Activity: Active
BGC-823 [29]
  Activity: Active
